Test results reported in ChEMBL document CHEMBL1138290 (J Med Chem, 2007).

Legend:
K562 = experiment: Antiproliferative activity against human K562 cells after 48 hrs; type: functional, cell-based; conditions: K562, 48 h
Method in brief: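 Growth of K562 cells measured by counting cells with a hemocytometer after 48 h (2 days) of drug treatment. IC50 is the mean of at least three independent determinations.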

Tubulin = Tubulin (Sus scrofa, UniProt P02554+P02550); experiment: Inhibition of porcine brain tubulin polymerization
[1] = Cell cycle arrest in KB/HeLa cells assessed as accumulation at G2/M phase after 24 hrs by flow cytometric analysis; type: functional, cell-based; conditions: Homo sapiens
Method in brief: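 Subconfluent KB/HeLa cells exposed to a range of compound concentrations for 24 h. Cell cycle phase distribution determined by flow cytometry. Experiments run at least in duplicate (n = 2).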

O=S(=O)(Oc1c2ccccc2cc2sccc12)c1ccc(NO)cc1
IC50 (K562): 400 nM

COc1ccc(S(=O)(=O)Oc2c3c(nc4ccccc24)CCCC3)cc1
IC50 (K562): 830 nM
IC50 (Tubulin): > 10000 nM

COc1cc(N)ccc1S(=O)(=O)Oc1c2ccccc2cc2sccc12
IC50 (K562): 280 nM

COc1cccc(S(=O)(=O)Oc2c3ccccc3cc3sccc23)c1
IC50 (K562): 250 nM
IC50 (Tubulin): 290 nM

Cc1ccc(S(=O)(=O)Oc2c3ccccc3cc3sccc23)cc1
IC50 (K562): 440 nM
IC50 (Tubulin): 1050 nM

COc1ccc(S(=O)(=O)Oc2c3c(Cl)cccc3cc3cccc(Cl)c23)cc1
IC50 (K562): 10000 nM
IC50 (Tubulin): > 10000 nM

COc1ccc(S(=O)(=O)Oc2c3cccc(Cl)c3cc3c(Cl)cccc23)cc1
IC50 (K562): 1700 nM
IC50 (Tubulin): > 10000 nM

CNc1ccc(S(=O)(=O)Oc2c3ccccc3cc3sccc23)cc1
IC50 (K562): 50 nM
IC50 (Tubulin): 290 nM

CN(C)c1ccc(S(=O)(=O)Oc2c3ccccc3cc3sccc23)cc1
IC50 (K562): 80 nM
IC50 (Tubulin): 940 nM

COc1ccc(S(=O)(=O)Oc2c3ccccc3c(Cl)c3ccccc23)cc1
IC50 (K562): 350 nM

COc1cccc(S(=O)(=O)Oc2c3ccccc3cc3ccccc23)c1
IC50 (K562): 480 nM
IC50 (Tubulin): 390 nM

COc1ccc(C=C2c3ccccc3C(=O)c3ccccc32)cc1O
EC50 [1]: 200 nM

O=S(=O)(Oc1c2ccccc2cc2sccc12)c1ccccc1
IC50 (K562): 800 nM
IC50 (Tubulin): > 14000 nM

Nc1ccc(S(=O)(=O)Oc2c3ccccc3cc3sccc23)cc1
IC50 (K562): 130 nM
IC50 (Tubulin): 710 nM

COc1ccc(S(=O)(=O)Oc2c3ccccc3cc3sccc23)cc1OC
IC50 (K562): 170 nM
IC50 (Tubulin): 1270 nM

Cc1cccc(S(=O)(=O)Oc2c3ccccc3cc3sccc23)c1
IC50 (K562): 530 nM
IC50 (Tubulin): 740 nM

O=[N+]([O-])c1ccc(S(=O)(=O)Oc2c3ccccc3cc3sccc23)cc1
IC50 (K562): 2300 nM
IC50 (Tubulin): > 14000 nM

COc1cc([N+](=O)[O-])ccc1S(=O)(=O)Oc1c2ccccc2cc2sccc12
IC50 (K562): 1400 nM
